Drawing on ChEMBL document CHEMBL1157589, “Antifungal 3,5-disubstituted furanones: From 5-acyloxymethyl to 5-alkylidene derivatives” (Bioorg Med Chem, 2010), this text covers MIC80, MIC95 and Activity for three molecules.

Converted amounts (≈) assume the structure as drawn. The source made the active and inactive calls. The calls are words filed in the database; no cut-off is given here.

What all share (assay type): functional
Assay [1] concerns Pichia kudriavzevii. The experiment in a line: Antifungal activity against Candida krusei ATCC 6258 after 24 hrs by microdilution method. The procedure, abridged:
(§1)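 Yeasts held on Sabouraud dextrose agar. MIC by NCCLS M27-A broth microdilution in RPMI 1640 with L-glutamine, buffered with 0.165 M MOPS to pH 7.0. Compounds in DMSO (≤2% final), twofold dilutions 500–0.48. Final inoculum 5 × 10³ ± 0.2 cfu mL⁻¹. Incubated at 35 °C; absorbance at 540 nm read at 24 and 48 h. MIC is 80% growth inhibition versus control; run twice in duplicate.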
(In general: Dilution methods test growth across graded concentrations, often in twofold steps.)

Assay [2] deals with Candida albicans. Nature of the assay: Antifungal activity against Candida albicans ATCC 90028 after 24 hrs by microdilution method. Put shortly: as §1
Assay [3] has as its system Candida tropicalis. The experiment in a line: Antifungal activity against Candida tropicalis 156 after 24 hrs by microdilution method. The procedure, abridged:
as §1

The subject of assay [4] is Lichtheimia corymbifera. The experiment in a line: Antifungal activity against Absidia corymbifera 272 after 48 hrs by microdilution method. Put shortly:
(§2)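 Filamentous strains held on Sabouraud dextrose agar. NCCLS M27-A broth microdilution in RPMI 1640 with L-glutamine and 0.165 M MOPS, pH 7.0. DMSO diluent ≤2% final; twofold dilutions 500–0.48. Inoculum 5 × 10³ ± 0.2 cfu mL⁻¹ final.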

The subject of assay [5] is Nakaseomyces glabratus. Nature of the assay: Antifungal activity against Candida glabrata 20/I after 24 hrs by microdilution method. The procedure, abridged: as §1
For assay [6], the system named is Aspergillus fumigatus. The experiment in a line: Antifungal activity against Aspergillus fumigatus 231 after 48 hrs by microdilution method. The procedure, abridged:
as §2

In assay [7] the test system is Pichia kudriavzevii. Nature of the assay: Antifungal activity against Candida krusei ATCC 6258 after 48 hrs by microdilution method. The procedure, abridged: as §1
Assay [8] deals with Nakaseomyces glabratus. Nature of the assay: Antifungal activity against Candida glabrata 20/I after 48 hrs by microdilution method. Put shortly:
as §1

For assay [9], the system named is Trichosporon beigelii. The experiment in a line: Antifungal activity against Trichosporon beigelii 1188 after 48 hrs by microdilution method. The procedure, abridged: as §1
In assay [10] the test system is Pichia kudriavzevii. Nature of the assay: Antifungal activity against Candida krusei E28 after 48 hrs by microdilution method. Put shortly: as §1
For assay [11], the system named is Aspergillus fumigatus. Nature of the assay: Antifungal activity against Aspergillus fumigatus 231 after 24 hrs by microdilution method. The procedure, abridged: as §2
Assay [12] deals with Clavispora lusitaniae. Nature of the assay: Antifungal activity against Candida lusitaniae 2446/I after 48 hrs by microdilution method. The procedure, abridged: as §1
Assay [13] has as its system Pichia kudriavzevii. Nature of the assay: Antifungal activity against Candida krusei E28 after 24 hrs by microdilution method. The procedure, abridged: as §1
Assay [14] concerns Candida parapsilosis. Nature of the assay: Antifungal activity against Candida parapsilosis ATCC 22019 after 24 hrs by microdilution method. The procedure, abridged: as §1
The subject of assay [15] is Candida albicans. The experiment in a line: Antifungal activity against Candida albicans ATCC 90028 after 48 hrs by microdilution method. Put shortly: as §1
In assay [16] the test system is Clavispora lusitaniae. Nature of the assay: Antifungal activity against Candida lusitaniae 2446/I after 24 hrs by microdilution method. The procedure, abridged:
as §1

The test system of assay [17] is Candida albicans. Nature of the assay: Antifungal activity against Candida albicans ATCC 44859 after 48 hrs by microdilution method. The procedure, abridged: as §1
Assay [18] deals with Candida parapsilosis. Nature of the assay: Antifungal activity against Candida parapsilosis ATCC 22019 after 48 hrs by microdilution method. The procedure, abridged:
as §1

In assay [19] the test system is Candida tropicalis. The experiment in a line: Antifungal activity against Candida tropicalis 156 after 48 hrs by microdilution method. The procedure, abridged:
as §1

Assay [20] has as its system Trichosporon beigelii. The experiment in a line: Antifungal activity against Trichosporon beigelii 1188 after 24 hrs by microdilution method. The procedure, abridged:
as §1

Assay [21] has as its system Candida albicans. The experiment in a line: Antifungal activity against Candida albicans ATCC 44859 after 24 hrs by microdilution method. Put shortly:
as §1

The test system of assay [22] is Lichtheimia corymbifera. Nature of the assay: Antifungal activity against Absidia corymbifera 272 after 24 hrs by microdilution method. The procedure, abridged:
as §2

Assay [23] relates to Trichophyton mentagrophytes. Nature of the assay: Antifungal activity against Trichophyton mentagrophytes 445 after 72 hrs by microdilution method. Put shortly: (§3)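 Dermatophyte held on Sabouraud dextrose agar. M27-A microdilution in MOPS-buffered (0.165 M, pH 7.0) RPMI 1640 with L-glutamine. DMSO ≤2% final; twofold dilutions 500–0.48. Inoculum 5 × 10³ ± 0.2 cfu mL⁻¹ final. Incubated at 35 °C; MIC read visually at 72 and 120 h as 80% inhibition of control growth; determined twice in duplicate.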

The test system of assay [24] is Trichophyton mentagrophytes. The experiment in a line: Antifungal activity against Trichophyton mentagrophytes 445 after 120 hrs by microdilution method. The procedure, abridged: as §3
[25] abbreviates: Lichtheimia corymbifera, 272, 48 h.
The mark [26] stands for this setting: Aspergillus fumigatus, 231, 48 h.
Where [27] appears, read: Trichosporon beigelii, 1188, 48 h.
[28] abbreviates: Aspergillus fumigatus, 231, 24 h.
[29] abbreviates: Lodderomyces parapsilosis, ATCC 22019, 24 h.
[30] abbreviates: Lodderomyces parapsilosis, ATCC 22019, 48 h.

By MIC80 is commonly meant the lowest concentration that inhibits either 80% of growth or 80% of the strains tested, depending on the study. The low end stands for greater potency, the high end for weaker potency. As to `OC(Cn1cncn1)(Cn1cncn1)c1ccc(F)cc1F` [FLUCONAZOLE], the MIC80 was above 50 µM in assay [1] (ATCC 6258, 24 h); 0.8 µM (≈ 0.245 µg/mL) in assay [2] (ATCC 90028, 24 h); 3 µM (≈ 0.919 µg/mL) in assay [3] (Candida tropicalis, 156, 24 h); above 50 µM in assay [4] (setting [25]); 22 µM (≈ 6.74 µg/mL) in assay [5]; above 50 µM in [6] (setting [26]). The MIC80 in assay [7] (ATCC 6258, 48 h) is above 50 µM; in assay [8] it was above 50 µM; in assay [9] (setting [27]) it was 9 µM (≈ 2.76 µg/mL); in assay [10] (E28, 48 h) it was above 50 µM; in assay [11] (setting [28]), above 50 µM; in assay [12], 3.3 µM (≈ 1.01 µg/mL). The MIC80 was above 50 µM in assay [13] (E28, 24 h); 6.5 µM (≈ 1.99 µg/mL) in [14] (setting [29]); 3.3 µM (≈ 1.01 µg/mL) in assay [15] (ATCC 90028, 48 h); 3.3 µM (≈ 1.01 µg/mL) in [16]; 2 µM (≈ 0.613 µg/mL) in assay [17] (ATCC 44859, 48 h); 13 µM (≈ 3.98 µg/mL) in [18] (setting [30]). The MIC80 is 5 µM (≈ 1.53 µg/mL) in assay [19] (Candida tropicalis, 156, 48 h); 4 µM (≈ 1.23 µg/mL) in [20] (Trichosporon beigelii, 1188, 24 h); 1 µM (≈ 0.306 µg/mL) in assay [21] (ATCC 44859, 24 h); above 50 µM in [22] (Lichtheimia corymbifera, 272, 24 h); 17 µM (≈ 5.21 µg/mL) in [23] (Trichophyton mentagrophytes, 445, 72 h).
As to `C[C@@H]1[C@H](O)[C@@H](C)/C=C/C=C/C=C/C=C/C=C/C=C/C=C/[C@H](O[C@@H]2O[C@H](C)[C@@H](O)[C@H](N)[C@@H]2O)C[C@@H]2O[C@](O)(C[C@@H](O)C[C@@H](O)[C@H](O)CC[C@@H](O)C[C@@H](O)CC(=O)O[C@H]1C)C[C@H](O)[C@H]2C(=O)O` [AMPHOTERICIN B], the MIC95 in assay [1] (ATCC 6258, 24 h) was determined as 0.14 µM (≈ 0.129 µg/mL); in [2] (ATCC 90028, 24 h), 0.07 µM (≈ 0.0647 µg/mL); in assay [3] (Candida tropicalis, 156, 24 h), 0.09 µM (≈ 0.0832 µg/mL); in [4] (setting [25]), 2.16 µM (≈ 2 µg/mL); in assay [5], 0.03 µM (≈ 0.0277 µg/mL); in assay [6] (setting [26]), 0.23 µM (≈ 0.213 µg/mL). The MIC95 in assay [7] (ATCC 6258, 48 h) is 0.14 µM (≈ 0.129 µg/mL); in [8] it was 0.09 µM (≈ 0.0832 µg/mL); in [9] (setting [27]) it was 1.8 µM (≈ 1.66 µg/mL); in assay [10] (E28, 48 h), 0.18 µM (≈ 0.166 µg/mL); in assay [11] (setting [28]), 0.18 µM (≈ 0.166 µg/mL); in [12], 0.27 µM (≈ 0.25 µg/mL). For the same molecule, the MIC95 in assay [13] (E28, 24 h) came out at 0.14 µM (≈ 0.129 µg/mL); in assay [14] (setting [29]), 0.03 µM (≈ 0.0277 µg/mL); in assay [15] (ATCC 90028, 48 h) it was 0.14 µM (≈ 0.129 µg/mL); in assay [16], 0.14 µM (≈ 0.129 µg/mL); in assay [17] (ATCC 44859, 48 h) it was 0.06 µM (≈ 0.0554 µg/mL); in assay [18] (setting [30]), 0.14 µM (≈ 0.129 µg/mL). For the same molecule, the MIC95 in assay [19] (Candida tropicalis, 156, 48 h) is 0.11 µM (≈ 0.102 µg/mL); in [21] (ATCC 44859, 24 h) it was 0.03 µM (≈ 0.0277 µg/mL).
In the case of `O=C1CCC=C1c1ccc(Cl)c(Cl)c1`, the result in [1], in assay [2], in assay [3], in assay [4], in [6] and in assay [7] was inactive. For the same molecule, the outcome in assay [9], in assay [10], in assay [11], in assay [12], in [24] and in assay [13] was inactive. For the same molecule, the outcome in assay [14], in assay [15], in assay [16], in assay [17], in assay [18] and in assay [19] was inactive. Besides, the outcome in assay [20], in assay [21], in assay [22] and in assay [23] was inactive.
